ChEMBL document CHEMBL1143077, “Synthesis of 2-[3-(7-Chloro-quinolin-4-ylamino)-alkyl]-1-(substituted phenyl)-2,3,4,9-tetrahydro-1H-beta-carbolines as a new class of antimalarial agents” (2008)
In brackets after ≈: the same amount, converted by molar mass.

Each molecule was assayed on Plasmodium falciparum (assay: Antimalarial activity against chloroquine-sensitive Plasmodium falciparum NF54 after 36-40 hrs).
Format: functional
Outline: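 Rieckmann microassay: NF-54 kept in RPMI-1640 with 25 mM HEPES, 1% D-glucose, 0.23% sodium bicarbonate, 10% heat-inactivated human serum. Ring stage obtained by 5% D-sorbitol synchronization; ~1% parasitemia, 3% haematocrit. Compound 0.25–50 µg/ml, duplicate wells, 37 °C in candle jar. Giemsa smears scored microscopically; MIC taken as lowest concentration blocking full maturation to schizonts.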

MIC [µM]	SMILES
0.22 (≈ 0.125 µg/mL)	COC(=O)[C@@H]1Cc2c([nH]c3ccccc23)[C@H](c2ccc(C(C)C)cc2)N1CCCNc1ccnc2cc(Cl)ccc12
18.1 (≈ 10 µg/mL)	COC(=O)[C@@H]1Cc2c([nH]c3ccccc23)[C@@H](c2ccc(C(C)C)cc2)N1CCNc1ccnc2cc(Cl)ccc12
1.79 (≈ 1 µg/mL)	COC(=O)[C@H]1Cc2c([nH]c3ccccc23)[C@H](c2ccc(Cl)cc2)N1CCCNc1ccnc2cc(Cl)ccc12
0.06 (≈ 0.0323 µg/mL)	COC(=O)[C@@H]1Cc2c([nH]c3ccccc23)[C@@H](c2ccc(C)cc2)N1CCCNc1ccnc2cc(Cl)ccc12
3.61 (≈ 2 µg/mL)	COC(=O)[C@@H]1Cc2c([nH]c3ccccc23)[C@H](c2ccc(OC)cc2)N1CCCNc1ccnc2cc(Cl)ccc12
19.1 (≈ 10 µg/mL)	COC(=O)[C@H]1Cc2c([nH]c3ccccc23)[C@H](c2ccc(C)cc2)N1CCNc1ccnc2cc(Cl)ccc12
3.58 (≈ 2 µg/mL)	COC(=O)[C@@H]1Cc2c([nH]c3ccccc23)[C@H](c2ccc(Cl)cc2)N1CCCNc1ccnc2cc(Cl)ccc12
0.46 (≈ 0.248 µg/mL)	COC(=O)[C@H]1Cc2c([nH]c3ccccc23)[C@H](c2ccc(C)cc2)N1CCCNc1ccnc2cc(Cl)ccc12
16.6 (≈ 10 µg/mL)	COC(=O)[C@H]1Cc2c([nH]c3ccccc23)[C@H](c2ccc(Br)cc2)N1CCCNc1ccnc2cc(Cl)ccc12
18.1 (≈ 10 µg/mL)	COC(=O)[C@H]1Cc2c([nH]c3ccccc23)[C@H](c2ccc(C(C)C)cc2)N1CCNc1ccnc2cc(Cl)ccc12
0.391 (≈ 0.125 µg/mL)	CCN(CC)CCCC(C)Nc1ccnc2cc(Cl)ccc12 (centres undefined) [CHLOROQUINE]

The remaining lines, values behind:

SMILES	MIC [µM]
COC(=O)[C@H]1Cc2c([nH]c3ccccc23)[C@H](c2ccc(C(C)C)cc2)N1CCCNc1ccnc2cc(Cl)ccc12	0.22 (≈ 0.125 µg/mL)
COC(=O)[C@H]1Cc2c([nH]c3ccccc23)[C@H](c2ccc(SC)cc2)N1CCCNc1ccnc2cc(Cl)ccc12	17.5 (≈ 10 µg/mL)
COC(=O)[C@@H]1Cc2c([nH]c3ccccc23)[C@H](c2ccc(C(C)C)cc2)N1CCNc1ccnc2cc(Cl)ccc12	18.1 (≈ 10 µg/mL)
COC(=O)[C@@H]1Cc2c([nH]c3ccccc23)[C@@H](c2ccc(C(C)C)cc2)N1CCCNc1ccnc2cc(Cl)ccc12	0.05 (≈ 0.0284 µg/mL)
COC(=O)[C@H]1Cc2c([nH]c3ccccc23)[C@@H](c2ccc(C(C)C)cc2)N1CCCNc1ccnc2cc(Cl)ccc12	0.22 (≈ 0.125 µg/mL)
CCc1ccc([C@@H]2c3[nH]c4ccccc4c3C[C@H](C(=O)OC)N2CCCNc2ccnc3cc(Cl)ccc23)cc1	0.11 (≈ 0.0608 µg/mL)
COC(=O)[C@H]1Cc2c([nH]c3ccccc23)[C@@H](c2ccc(OC)cc2)N1CCCNc1ccnc2cc(Cl)ccc12	3.61 (≈ 2 µg/mL)
COC(=O)[C@H]1Cc2c([nH]c3ccccc23)[C@@H](c2ccc(C(C)C)cc2)N1CCNc1ccnc2cc(Cl)ccc12	18.1 (≈ 10 µg/mL)
COC(=O)[C@@H]1Cc2c([nH]c3ccccc23)[C@H](c2cc(OC)c(OC)c(OC)c2)N1CCCNc1ccnc2cc(Cl)ccc12	16.3 (≈ 10 µg/mL)
COC(=O)[C@H]1Cc2c([nH]c3ccccc23)[C@H](c2cc(OC)c(OC)c(OC)c2)N1CCCNc1ccnc2cc(Cl)ccc12	16.3 (≈ 10 µg/mL)
COC(=O)[C@@H]1Cc2c([nH]c3ccccc23)[C@@H](c2ccc(OC)cc2)N1CCCNc1ccnc2cc(Cl)ccc12	3.61 (≈ 2 µg/mL)
COC(=O)[C@H]1Cc2c([nH]c3ccccc23)[C@H](c2ccc(OC)cc2)N1CCCNc1ccnc2cc(Cl)ccc12	18.1 (≈ 10 µg/mL)
COC(=O)[C@@H]1Cc2c([nH]c3ccccc23)[C@H](c2ccc(SC)cc2)N1CCCNc1ccnc2cc(Cl)ccc12	17.5 (≈ 10 µg/mL)
